From PMC10162598 (Asian Pacific Journal of Cancer Prevention : APJCP, 2023)
Values after ≈ are worked out from the molar mass of the structure shown. Values joined by “and” are separate entries in the source; they are usually repeats but may differ in a detail not shown here. Identical values can stand only once.

Key:
HuCCT-1 (CCA cell line) = experiment: Antiproliferative MTT assay, HuCCT-1; assay type: cell-based, human; settings: for IC25 (concentration that inhibits cell growth by 25%) / IC50 (concentration that inhibits cell growth by 50%): HuCCT-1, MTT, 72 hours, mean±SD; for Selectivity index (SI): ratio of the IC50 in HuCCT-1 and OUMS-36T-1 cells
In short: (§1)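 Cells (8,000/well; HuCCT-1 in RPMI-1640, OUMS-36T-1 in DMEM, both with 10% FBS) were preincubated 24 h at 37°C, 5% CO2, then exposed to test compound for 72 h. Natural product range was 1.95–250 µg/ml. MTT (5 mg/ml stock) was added for 3.5 h, formazan dissolved in DMSO, and A590 read. IC25/IC50 came from dose-response analysis. SI = HuCCT-1 vs OUMS-36T-1 IC50 ratio. Three experiments, triplicate.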

[1] = test system: OUMS-36T-1 (normal human cell line); experiment: Antiproliferative MTT assay, OUMS-36T-1; assay type: cell-based; settings: OUMS-36T-1, MTT, 72 hours, mean±SD
In short: as §1

Notch1 receptor = experiment: RT-PCR mRNA expression of Notch1 receptor in HuCCT-1; assay type: cell-based, human; settings: HuCCT-1, 72 hours
YAP [2] = experiment: RT-PCR mRNA expression of YAP in HuCCT-1; assay type: cell-based, human; settings: HuCCT-1, 72 hours
mTOR = experiment: Western blot protein expression of mTOR in HuCCT-1; assay type: cell-based, human; settings: HuCCT-1, 72 hours, at IC25
In short: (§2)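 After 72 h exposure to test compound, HuCCT-1 cells were lysed in RIPA buffer with protease inhibitor, and protein was quantified by BCA. Lysates were resolved by SDS-PAGE and transferred to nitrocellulose. Membranes were probed overnight with primary antibodies (target and β-actin), then an AP-conjugated anti-rabbit secondary. Bands were quantified by densitometry. Three experiments, each in triplicate.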

YAP [3] = experiment: Western blot protein expression of YAP in HuCCT-1; assay type: cell-based, human; settings: HuCCT-1, 72 hours, at IC25
In short: as §2

JAG1 ligand [4] = experiment: RT-PCR mRNA expression of JAG1 ligand in HuCCT-1; assay type: cell-based, human; settings: HuCCT-1, 72 hours, at IC25
PI3K [5] = experiment: RT-PCR mRNA expression of PI3K in HuCCT-1; assay type: cell-based, human; settings: HuCCT-1, 72 hours
JAG1 ligand [6] = experiment: Western blot protein expression of JAG1 ligand in HuCCT-1; assay type: cell-based, human; settings: HuCCT-1, 72 hours, at IC25
In short: as §2

PI3K [7] = experiment: Western blot protein expression of PI3K in HuCCT-1; assay type: cell-based, human; settings: HuCCT-1, 72 hours, at IC50
In short: as §2

| SMILES | IC25 (concentration that inhibits cell growth by 25%) (HuCCT-1 (CCA cell line)) [mg/L] | IC25 (concentration that inhibits cell growth by 25%) [1] [mg/L] | IC50 (concentration that inhibits cell growth by 50%) [1] [mg/L] | YAP gene expression, fold-change (YAP [2]; at high concentration (IC50)) [fold] | YAP gene expression, fold-change (YAP [2]; at low concentration (IC25)) [fold] | IC50 (concentration that inhibits cell growth by 50%) (HuCCT-1 (CCA cell line)) | Selectivity index (SI) (HuCCT-1 (CCA cell line)) | further results |
| --- | --- | --- | --- | --- | --- | --- | --- | --- |
| C/C=C/C#CC#C/C=C/c1ccco1 [Atractylodin] | 13.44 ± 6.28 (≈ 73.8 µM) | 10.08 ± 4.27 (≈ 55.3 µM) | 24.47 ± 8.46 (≈ 134 µM) | 2.219 | 0.086 |  |  | Notch1 receptor gene expression, fold of control (Notch1 receptor; at IC25 and IC50 concentrations (low and high)): 0.042 fold; mTOR protein expression, fold (mTOR): 1.67 fold; YAP protein expression, fold (YAP [3]): 0.819 fold |
| C[C@H](NC(=O)Cc1cc(F)cc(F)c1)C(=O)N[C@H](C(=O)OC(C)(C)C)c1ccccc1 [DAPT] |  |  | 150.29 ± 23.79 (≈ 348 µM) |  |  | 88.98 mg/L and 89.88 ± 36.11 mg/L |  |  |
| Nc1ccn([C@@H]2O[C@H](CO)[C@@H](O)C2(F)F)c(=O)n1 [Gemcitabine] | 0.22 ± 0.35 (≈ 0.836 µM) | 3.40 ± 5.78 (≈ 12.9 µM) |  |  |  | 4.97 ± 5.09 mg/L (≈ 18.9 µM) | 14.05 | Notch1 receptor gene expression, fold of control (Notch1 receptor; at IC50): 0.318 fold; JAG1 ligand gene expression, fold (JAG1 ligand [4]): 1.344 fold; PI3K gene expression, fold (PI3K [5]; at IC25): 1.4 fold; PI3K gene expression, fold (PI3K [5]; at IC50): 2.25 fold; JAG1 ligand protein expression, fold (JAG1 ligand [6]): 0.610 fold; PI3K protein expression, fold (PI3K [7]): 0.677 fold |
| O=c1ncccn1[C@@H]1O[C@H](CO)[C@@H](O)[C@H]1O [Zebularine] |  |  |  |  |  |  | 4.41 | YAP gene expression, fold-change (YAP [2]; concentration not given): 0.647 fold |
| C=C1CCC[C@]2(C)CC[C@@H](C(C)(C)O)C[C@@H]12 [β-eudesmol] | 6.37 ± 2.53 (≈ 28.6 µM) | 18.12 ± 7.43 (≈ 81.5 µM) |  | 1.978 | 0.280 |  | 1.68 |  |
